The source made the active and inactive calls. No cut-off for these calls is given here.
Experiments:
Melanocortin receptor 4 [1] = target: T1, Melanocortin receptor 4 (Homo sapiens, UniProt P32245); experiment: Agonist activity at of human MC4R expressed in HEK293 cells assessed as cAMP level at 10^-7 to 10^-12 M after 15 mins by chemiluminescent assay relative to 10% forskolin response; type: functional, cell-based
How it was run: (§1)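 Same cAMP immunoassay in HEK293/hMC4R cells (1mM IBMX, 15 min ligand at 37°C, basal subtracted). For each ligand, the concentration giving cAMP at 5%, 10% or 25% of the 10 μM forskolin maximum was found. Receptor occupancy there was computed as [RL] = Bmax × [L]/([L] + Kd), with Kd from the Eu-NDP-α-MSH competition binding assays.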

Melanocortin receptor 4 [2] = target: T1, Melanocortin receptor 4; experiment: Agonist activity at of human MC4R expressed in HEK293 cells assessed as cAMP level at 10^-7 to 10^-12 M after 15 mins by chemiluminescent assay relative to 5% forskolin response; type: functional, cell-based; how it was run: as §1
Melanocortin receptor 4 [3] = target: T1, Melanocortin receptor 4; experiment: Agonist activity at human MC4R expressed in HEK293 cells assessed as increase in cAMP production at 10^-7 to 10^-12 M after 15 mins by chemiluminescent assay; type: functional, cell-based
How it was run: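 HEK293/hMC4R cells in DMEM with 10% SCS, seeded 3 days ahead. Cells pre-incubated 10 min at 37°C with 1mM IBMX, then 8 ligand concentrations given for 15 min at 37°C. Lysed 25 min at 37°C. cAMP measured by competitive chemiluminescent immunoassay (AP conjugate, anti-cAMP antibody) against a same-run standard curve, basal subtracted. Triplicate wells, 3 experiments.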

Melanocortin receptor 4 [4] = target: T1, Melanocortin receptor 4; experiment: Displacement of Eu-NDP-alpha-MSH from human MC4R expressed in HEK293 cells after 2 hrs by time resolved fluorescence assay; type: cell-based

T1 sequence (P32245 whole entry): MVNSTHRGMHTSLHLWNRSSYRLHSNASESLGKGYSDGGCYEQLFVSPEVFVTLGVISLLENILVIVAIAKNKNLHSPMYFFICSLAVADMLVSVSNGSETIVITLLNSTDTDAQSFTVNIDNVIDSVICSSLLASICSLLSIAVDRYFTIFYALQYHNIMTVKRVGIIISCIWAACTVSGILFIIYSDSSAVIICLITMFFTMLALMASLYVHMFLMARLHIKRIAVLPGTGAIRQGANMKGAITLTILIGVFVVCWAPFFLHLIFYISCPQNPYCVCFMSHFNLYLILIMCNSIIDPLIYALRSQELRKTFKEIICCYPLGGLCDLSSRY

SMILES | Activity (Melanocortin receptor 4 [1]) [pmol] | Activity (Melanocortin receptor 4 [2]) [pmol] | Activity (Melanocortin receptor 4 [3]) | IC50 (Melanocortin receptor 4 [4]) [nM]
C#CCCCC(=O)N[C@@H](Cc1cnc[nH]1)C(=O)N[C@H](Cc1ccccc1)C(=O)N[C@@H](CCCNC(=N)N)C(=O)N[C@@H](Cc1c[nH]c2ccccc12)C(=O)Nc1cn(CC(=O)NCCCC(CCCNC(=O)Cn2cc(NC(=O)[C@H](Cc3c[nH]c4ccccc34)NC(=O)[C@H](CCCNC(=N)N)NC(=O)[C@@H](Cc3ccccc3)NC(=O)[C@H](Cc3cnc[nH]3)NC(=O)CCC#C)nn2)(NC(=O)CNC(=O)Cn2cc(NC(=O)[C@H](Cc3c[nH]c4ccccc34)NC(=O)[C@H](CCCNC(=N)N)NC(=O)[C@@H](Cc3ccccc3)NC(=O)[C@H](Cc3cnc[nH]3)NC(=O)CCC#C)nn2)C(=O)NCCC(N)=O)nn1 (some centres not stated) | 75000 | 14000 | Active | 
C#CCCCC(=O)N[C@@H](Cc1cnc[nH]1)C(=O)N[C@H](Cc1ccccc1)C(=O)N[C@@H](CCCNC(=N)N)C(=O)N[C@@H](Cc1c[nH]c2ccccc12)C(=O)Nc1cn(CC(=O)NCCCC(CCCNC(=O)Cn2cc(NC(=O)[C@H](Cc3c[nH]c4ccccc34)NC(=O)[C@H](CCCNC(=N)N)NC(=O)[C@@H](Cc3ccccc3)NC(=O)[C@H](Cc3cnc[nH]3)NC(=O)CCC#C)nn2)(NC(=O)CNC(C)=O)C(=O)NCCC(N)=O)nn1 (some centres not stated) | 45000 | 12000 | Active | 310

From ChEMBL document CHEMBL1833902, “Design, synthesis, and biological studies of efficient multivalent melanotropin ligands: tools toward melanoma diagnosis and treatment” (J Med Chem, 2011)
